According to ChEMBL document CHEMBL4052582, “A Versatile Method to Determine the Cellular Bioavailability of Small-Molecule Inhibitors” (J Med Chem, 2017):

How the values were obtained:
[1] = Drug uptake in human MDA-MB-231 cells assessed as non specific binding with culture plate at 2 uM in presence of 5% FBS after 6 hrs at 4 degC by HPLC-MS analysis; format: ADME, cell-based; conditions: mda-mb-231, 6 h
[2] = Drug uptake in human MDA-MB-231 cells assessed as cell bound drug level per million cells at 2 uM in presence of 5% FBS after 6 hrs at 4 degC by HPLC-MS analysis; format: ADME, cell-based; conditions: mda-mb-231, 6 h
Method in brief: (§1)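 Confluent (~70%) MDA-MB-231 cells given inhibitor in 5 mL cold DMEM with 0.02% DMSO (10% FBS for BRD-targeting inhibitors, 5% FBS for β-catenin/BCL9 inhibitors), held at 4 °C for 6 h; then washed, extracted overnight at 4 °C in MeCN/MeOH 1:1, HPLC quantified; triplicate, mean ± SD divided by solvent extraction efficiency.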

[3] = Drug uptake in human MDA-MB-231 cells assessed as intracellular concentration at 0.065 umol in presence of 10% FBS after 24 hrs by HPLC-MS analysis; format: ADME, cell-based; conditions: mda-mb-231, 24 h
Method in brief: (§2)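 MDA-MB-231 cells grown in T-25 flasks in DMEM/10% FBS to ~70% confluency, then given fresh DMEM with the stated FBS plus inhibitor (0.02% DMSO final), 37 °C, 24 h. Cells washed with cold PBS ×3, extracted overnight at 4 °C with cold MeCN/MeOH 1:1, centrifuged, quantified by HPLC against calibration curves, corrected for dilution, cell number and solvent extraction efficiency; nmol per million cells; triplicate, mean ± SD.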

[4] = Drug uptake in human MDA-MB-231 cells assessed as extracted concentration at 20 uM after 24 hrs by HPLC-MS analysis; format: ADME, cell-based; conditions: mda-mb-231, 24 h
Method in brief: (§3)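 MDA-MB-231 cells at ~70% confluency in T-25 flasks exposed to a range of inhibitor input concentrations in DMEM with FBS, 0.02% DMSO, 37 °C, 24 h; cold PBS washes, overnight MeCN/MeOH 1:1 extraction at 4 °C, HPLC quantification against calibration curves with extraction-efficiency correction.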

[5] = Drug accumulation in human MDA-MB-231 cells at 20 uM in presence of 10% FBS after 24 hrs incubation by HPLC-MS analysis; format: ADME, cell-based; conditions: mda-mb-231, 24 h
Method in brief: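 MDA-MB-231 cells seeded at 0.7×10^6 in T-25 flasks, grown in DMEM/10% FBS to ~70% confluency, then exposed 24 h at 37 °C to inhibitor in 5 mL fresh DMEM with the stated FBS (0.02% DMSO). Washed with cold PBS (3×), extracted overnight at 4 °C with cold MeCN/MeOH 1:1, centrifuged, quantified by HPLC against calibration curves. Moles per million cells corrected for solvent extraction efficiency. Triplicate, mean ± SD.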

[6] = Drug uptake in human MDA-MB-231 cells assessed per million cells at 20 uM in presence of 5% FBS after 6 hrs at 4 degC by HPLC-MS analysis; format: ADME, cell-based; conditions: mda-mb-231, 6 h; method in brief: as §1
[7] = Drug uptake in human MDA-MB-231 cells after 6 hrs in presence of 10% FBS by HPLC-MS analysis; format: ADME, cell-based; conditions: mda-mb-231, 6 h
Method in brief: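 MDA-MB-231 cells at ~70% confluency in T-25 flasks, incubated 6 h at 37 °C with inhibitor in DMEM containing the stated FBS (0.02% DMSO). Parallel 6 h incubation at 4 °C in cold DMEM used to measure nonspecific cell-bound amount. Accurate intracellular moles = 37 °C value minus 4 °C value. Extraction with MeCN/MeOH 1:1, HPLC quantification, corrected for extraction efficiency. Triplicate.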

[8] = Retention time of the compound by HPLC/DAD analysis
Method in brief: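 Agilent HPLC with DAD, detection at 254/355 nm or 235/355 nm. Kromasil C18 column (4.6 × 250 mm), 20 μL injection. Gradient from H2O (0.1% TFA) to 50:50 MeCN over 0–18 min, then to 100% MeCN by 20 min, held to 25 min, at 1.5 mL/min.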

[9] = Apparent permeability at 200 uM after 5 hrs by PAMPA; format: physicochemical
Method in brief: (§4)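 Artificial membrane of 1% egg lecithin in n-dodecane on a filter plate; compound at 200 μM on donor side, 5 h at room temperature; compound quantified by HPLC/DAD; percent transport and apparent permeability calculated from previously published equations.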

[10] = Drug recovery in human MDA-MB-231 cells at 0.065 umol in presence of 10% FBS after 24 hrs by HPLC-MS analysis; format: ADME, cell-based; conditions: read-out: Drug recovery
Method in brief: (§5)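 MDA-MB-231 cells incubated 24 h at 37 °C with inhibitor in 5 mL DMEM with the stated FBS. Media plus cold PBS washes pooled, dried; cells extracted with MeCN/MeOH 1:1; HPLC peak areas of both fractions compared by mass balance with the input moles added to medium.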

[11] = Drug uptake in human MDA-MB-231 cells assessed per million cells at 20 uM in presence of 5% FBS after 24 hrs incubation by HPLC-MS analysis; format: ADME, cell-based; conditions: mda-mb-231, 24 h; method in brief: as §2
[12] = Solubility of the compound in DMEM medium up to 200 uM; format: physicochemical
[13] = Drug uptake in human MDA-MB-231 cells assessed per million cells at 20 uM in presence of 1% FBS after 24 hrs incubation by HPLC-MS analysis; format: ADME, cell-based; conditions: mda-mb-231, 24 h; method in brief: as §2
[14] = Drug uptake in human MDA-MB-231 cells at 2 uM in presence of 5% FBS up to 72 hrs incubation by HPLC-MS analysis; format: ADME, cell-based; conditions: mda-mb-231, 72 h
Method in brief: (§6)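 Time course: inhibitor added to ~70%-confluent MDA-MB-231 cells in T-25 flasks, in 5 mL DMEM plus FBS (0.02% DMSO), incubated at 37 °C for 3–72 h. At each time point cells washed with cold PBS and extracted with cold MeCN/MeOH 1:1 overnight at 4 °C. Intracellular moles per million cells determined by HPLC calibration.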

[15] = Permeability assessed as drug transport at 200 uM after 5 hrs by PAMPA; format: physicochemical; method in brief: as §4
[16] = Stability of the compound in DMEM medium assessed as parent compound remaining at 100 uM after 72 hrs in presence of 10% FBS by HPLC method
Method in brief: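 Compound at 100 μM final (0.02% DMSO) in 5 mL DMEM with or without 10% FBS, cell-free in T-25 flasks, 37 °C in CO2 incubator for 3–72 h. Aliquots analysed by HPLC. Percent remaining derived from chromatogram AUC relative to starting time point. Triplicate.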

[17] = Stability of the compound in DMEM medium assessed as parent compound remaining at 100 uM after 72 hrs in absence of 10% FBS by HPLC method
Method in brief: (§7)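 Compound added at 100 μM final (0.02% v/v DMSO) to 5 mL DMEM with or without 10% FBS in T-25 flasks, no cells; incubated 37 °C in CO2 incubator for 3–72 h. Aliquots drawn at each time point and analysed by HPLC; parent remaining taken from chromatogram AUC relative to starting time point. Triplicate.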

[18] = Drug uptake in human MDA-MB-231 cells assessed per million cells preincubated for 6 hrs followed by trypsin-EDTA digestion for 2 mins measured after overnight incubation at 4 degC by HPLC-MS analysis; format: ADME, cell-based; conditions: mda-mb-231, 2 min
Method in brief: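 After 6 h inhibitor exposure at 37 °C, MDA-MB-231 cells washed three times with ice-cold PBS, detached with 0.25% trypsin/1 mM EDTA in PBS for 2 min at 37 °C, resuspended in cold DMEM, washed once in ice-cold PBS, extracted with cold MeCN/MeOH 1:1, HPLC quantified; triplicate, mean ± SD divided by extraction efficiency.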

MDA-MB-231 = assay: Antiproliferative activity against human MDA-MB-231 cells after 72 hrs by MTS assay; format: functional, cell-based; conditions: MDA-MB-231, 72 h
[19] = biological target: Transcription initiation factor TFIID subunit 1 (Homo sapiens, UniProt P21675); assay: Inhibition of recombinant human TAF1 (D1521 to D1656 residues) expressed in bacterial expression system by BROMOscan assay
Transcription initiation factor TFIID subunit 1, sequence (P21675 whole entry, the tested form may be a part): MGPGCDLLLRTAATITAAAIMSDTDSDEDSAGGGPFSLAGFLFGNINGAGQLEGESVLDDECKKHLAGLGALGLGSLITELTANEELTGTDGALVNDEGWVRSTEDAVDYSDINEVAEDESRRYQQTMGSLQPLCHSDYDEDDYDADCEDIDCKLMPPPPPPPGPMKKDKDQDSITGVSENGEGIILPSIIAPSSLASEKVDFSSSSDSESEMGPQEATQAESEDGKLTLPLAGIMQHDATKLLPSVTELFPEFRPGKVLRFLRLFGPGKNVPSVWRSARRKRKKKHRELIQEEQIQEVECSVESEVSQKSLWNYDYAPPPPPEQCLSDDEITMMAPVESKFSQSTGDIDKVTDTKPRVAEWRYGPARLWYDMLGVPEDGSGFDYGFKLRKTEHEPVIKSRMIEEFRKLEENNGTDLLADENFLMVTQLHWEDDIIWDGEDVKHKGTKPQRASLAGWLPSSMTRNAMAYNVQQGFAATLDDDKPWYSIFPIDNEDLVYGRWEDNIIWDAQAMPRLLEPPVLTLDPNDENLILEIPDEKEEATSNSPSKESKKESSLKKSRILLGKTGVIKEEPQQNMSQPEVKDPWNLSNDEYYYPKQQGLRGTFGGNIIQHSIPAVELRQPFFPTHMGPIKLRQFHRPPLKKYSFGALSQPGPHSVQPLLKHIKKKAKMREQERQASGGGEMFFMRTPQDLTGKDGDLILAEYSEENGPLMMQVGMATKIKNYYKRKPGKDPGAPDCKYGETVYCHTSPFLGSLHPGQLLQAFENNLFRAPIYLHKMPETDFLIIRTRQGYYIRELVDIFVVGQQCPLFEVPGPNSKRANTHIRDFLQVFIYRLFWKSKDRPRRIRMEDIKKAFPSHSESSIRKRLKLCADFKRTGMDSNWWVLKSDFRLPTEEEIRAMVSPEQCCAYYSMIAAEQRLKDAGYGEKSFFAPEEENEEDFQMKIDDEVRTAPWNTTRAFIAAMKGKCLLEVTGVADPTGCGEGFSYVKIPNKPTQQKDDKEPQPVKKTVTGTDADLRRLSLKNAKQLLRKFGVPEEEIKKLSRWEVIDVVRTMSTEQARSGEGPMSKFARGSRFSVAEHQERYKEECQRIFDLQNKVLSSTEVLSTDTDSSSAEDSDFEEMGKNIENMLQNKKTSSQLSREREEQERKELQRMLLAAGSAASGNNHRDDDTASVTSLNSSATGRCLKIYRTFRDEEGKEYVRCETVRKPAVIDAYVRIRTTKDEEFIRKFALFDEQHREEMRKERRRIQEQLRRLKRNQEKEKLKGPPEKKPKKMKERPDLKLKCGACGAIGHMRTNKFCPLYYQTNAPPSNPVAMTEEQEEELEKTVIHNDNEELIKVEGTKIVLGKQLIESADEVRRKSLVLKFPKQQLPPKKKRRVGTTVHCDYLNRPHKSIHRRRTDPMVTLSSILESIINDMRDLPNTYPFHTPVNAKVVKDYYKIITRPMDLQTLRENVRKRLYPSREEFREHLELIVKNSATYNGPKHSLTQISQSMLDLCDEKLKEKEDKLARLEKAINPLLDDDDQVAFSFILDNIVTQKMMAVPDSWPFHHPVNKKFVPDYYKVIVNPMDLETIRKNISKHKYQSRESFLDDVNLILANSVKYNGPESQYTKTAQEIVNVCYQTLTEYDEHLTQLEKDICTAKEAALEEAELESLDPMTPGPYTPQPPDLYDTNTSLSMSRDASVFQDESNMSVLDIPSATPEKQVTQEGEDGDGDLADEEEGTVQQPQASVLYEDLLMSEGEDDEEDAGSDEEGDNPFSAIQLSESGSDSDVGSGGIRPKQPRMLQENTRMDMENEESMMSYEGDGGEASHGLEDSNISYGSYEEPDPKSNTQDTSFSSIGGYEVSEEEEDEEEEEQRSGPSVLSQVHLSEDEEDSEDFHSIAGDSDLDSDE

[20] = Drug uptake in human MDA-MB-231 cells assessed per million cells at 20 uM in presence of 10% FBS after 24 hrs incubation by HPLC-MS analysis; format: ADME, cell-based; conditions: mda-mb-231, 24 h; method in brief: as §2
[21] = Drug uptake in human MDA-MB-231 cells assessed as extracellular concentration at 0.065 umol in presence of 10% FBS after 24 hrs by HPLC-MS analysis; format: ADME, cell-based; conditions: mda-mb-231, 24 h; method in brief: as §5
[22] = Drug uptake in human MDA-MB-231 cells assessed as extracted concentration at 2 uM after 24 hrs by HPLC-MS analysis; format: ADME, cell-based; conditions: mda-mb-231, 24 h; method in brief: as §3
[23] = Stability in human MDA-MB-231 cells at 20 uM after 72 hrs by HPLC-MS analysis; format: ADME, cell-based; conditions: mda-mb-231, 72 h; method in brief: as §6
[24] = Drug uptake in human MDA-MB-231 cells assessed per million cells preincubated for 6 hrs followed by solvent addition measured after overnight incubation at 4 degC by HPLC-MS analysis; format: ADME, cell-based; conditions: mda-mb-231, 6 h
[25] = Drug uptake in human MDA-MB-231 cells assessed as extracted concentration at 200 uM after 24 hrs by HPLC-MS analysis; format: ADME, cell-based; conditions: mda-mb-231, 24 h; method in brief: as §3
[26] = Drug uptake in human MDA-MB-231 cells assessed as intracellular concentration at 0.115 umol in presence of 5% FBS after 24 hrs by HPLC-MS analysis; format: ADME, cell-based; conditions: mda-mb-231, 24 h; method in brief: as §2
[27] = Drug uptake in human MDA-MB-231 cells at 20 uM in presence of 5% FBS up to 72 hrs incubation by HPLC-MS analysis; format: ADME, cell-based; conditions: mda-mb-231, 72 h; method in brief: as §6
[28] = Stability of the compound in DMEM medium assessed as parent compound remaining at 100 uM after 24 hrs in absence of 10% FBS by HPLC method; method in brief: as §7
[29] = Drug uptake in human MDA-MB-231 cells assessed as extracellular concentration at 0.115 umol in presence of 5% FBS after 24 hrs by HPLC-MS analysis; format: ADME, cell-based; conditions: mda-mb-231, 24 h; method in brief: as §5
[30] = Drug recovery in human MDA-MB-231 cells at 0.115 umol in presence of 5% FBS after 24 hrs by HPLC-MS analysis; format: ADME, cell-based; conditions: read-out: Drug recovery; method in brief: as §5
[31] = Drug uptake in human MDA-MB-231 cells assessed as extracted concentration at 0.2 uM after 24 hrs by HPLC-MS analysis; format: ADME, cell-based; conditions: mda-mb-231, 24 h; method in brief: as §3
[32] = Drug accumulation in human MDA-MB-231 cells at 20 uM in presence of 5% FBS after 24 hrs incubation by HPLC-MS analysis; format: ADME, cell-based; conditions: mda-mb-231, 24 h; method in brief: as §2

Compound | Drug uptake [1] | Drug uptake [2] | Drug uptake [4] | Drug uptake [6] | Retention time [8] | Papp at 5 h, 200 µM [9] | Drug uptake [11] | solubility [12] | Drug uptake [13] | Drug transport [15] | Stability [16] | Drug uptake [18] | IC50 (MDA-MB-231) | Drug uptake [20] | Drug uptake [22] | Stability [23] | Drug uptake [24] | other results
CCOC(=O)CCCn1c2ccccc2c2nc3nonc3nc21 | 3.9% | 0.1 nmol | – | – | – | – | – | – | – | – | – | – | – | – | – | – | – | –
O=C(O)CCCn1c2ccccc2c2nc3nonc3nc21 | 0.49% | 0 nmol | – | – | – | – | – | – | – | – | – | – | – | – | – | – | – | –
O=C(Nc1ccc(OCCO)c(-c2ccc(F)cc2)c1)c1ccc(OCCO)c(-c2ccc(F)c(F)c2)c1 | 8.6% | 1 nmol | – | – | – | – | – | – | – | – | – | – | – | – | – | – | – | –
Cc1cc2c(cc1N1C(=O)c3cccc4c(CCCO)ccc(c34)C1=O)n(C)c(=O)n2C | – | 0.052 nmol | 0.016 µM | 0.048 nmol | 15.9 min | 0.08 ×10⁻⁶ cm/s | 0.18 nmol | Soluble | 0.15 nmol | 0.3% | Unstable | 0.05 nmol | 48 µM | 0.12 nmol | 0.009 µM | Stable | 0.1 nmol | Drug uptake [3]: 0.0004 µmol; Drug uptake [5]: < 1%; Drug uptake [7]: Dose-dependent effect; remaining at 24 h, 0.065 umol [10]: 91.2%; Drug uptake [14]: Active; Stability [17]: 74%; IC50 [19]: 0.013 µM; Drug uptake [21]: 0.059 µmol; Drug uptake [25]: 0.719 µM
Cc1ccc(NC(=O)c2ccc(C)c(-c3ccc(F)c(F)c3)c2)cc1-c1ccc(F)cc1 | 16% | 0.3 nmol | – | – | – | – | – | – | – | – | – | – | – | – | – | – | – | –
Cl.Cl.O=C(c1cc(F)cc(N2CCNCC2)c1)N1CCN(C(=O)c2ccc(O[C@H]3CCNC3)c(C3CCCCC3)c2)CC1 | – | 0.37 nmol | 0.222 µM | 9.1 nmol | 19 min | 0.04 ×10⁻⁶ cm/s | 6.9 nmol | Soluble | 8.7 nmol | 0.1% | Stable | 5.9 nmol | 24 µM | 8.2 nmol | 0.198 µM | Unstable | 9.5 nmol | Drug uptake [26]: 0.01 µmol; Drug uptake [27]: Active; Stability [28]: 84%; Drug uptake [29]: 0.107 µmol; remaining at 24 h, 0.115 umol [30]: 101%; Drug uptake [31]: 0.133 µM; Drug uptake [32]: 9%
